High-throughput results as filed in PubChem.
Sampled rows, rich in hits. Any-hit rate of the full collection: about 5.5%.
Cl transport mod: modulators of human KCC2 chloride dependent transport. Q9H2X9. B-score of Tl+ flux slope (higher = more flux/activation; lower = inhibition) at 10 µM. KCC2 cells, thallium flux FluoZin-2 fluorescence. 2.2% of 190,000 active;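 active = thallium flux slope and its plate-corrected score both differing from the plate sample mean at a set confidence after two filtering rounds, in either direction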;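 also: slope of fluorescence scaled to starting intensity during 10 to 20 s after thallium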
STAT3 act: activators of IL-6 induced STAT3 signaling. U3A cells, IL-6 STAT3-luciferase reporter, luminescence; 100% = signal with IL-6 EC80 alone. activation (% of control), % at 5.6 µM. 0.91% of 190,000 active. AID 871;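 active = activation above the screen-wide mean of compound activation plus 3 SD, cut at about 130% in these data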;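 also: 0% = background luminescence of wells with medium and substrate only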
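Material: STAT1-lacking human U3A cells, STAT3 luciferase reporter | Benchmarks: IL-6-only wells as 100% reference | Probe or stimulus: IL-6 (33 ng/mL) | Timing: Compound 1 h, then IL-6 6 h at 37 °C | Detection: Luminescence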
STAT1 blocker: STAT1 signaling inhibition; NIH 3T3 STAT1-luciferase reporter, IFN-gamma, luminescence; inhibition, % at 5.5 µM; 0.35% of 200,000 active;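 active = inhibition above a set limit, the mean inhibition across all tested compounds plus 3 SD, cut at about 34% in these data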;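 also: 0% = IFN-gamma with DMSO and 100% = IFN-gamma with 300 µM nifuroxazide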
STAT3 blocker: inhibitors of IL-6 induced STAT3 signaling; 0.89% of 190,000 active; inhibition, % at 5.5 µM; AID 862; U3A cells, IL-6 STAT3-luciferase reporter, luminescence; host cell line lacks STAT1;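 active = inhibition above the mean inhibition across all screened compounds plus 3 SD, cut at about 44% in these data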;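 also: 0% = DMSO only wells and 100% = 100 µM nifuroxazide control wells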
HSV augment: increases HSV replication in cells. 0.005% of 220,000 active. maximum fold increase. HSV replication augmentation in cells, fold increase; in the data active = maximum fold increase above about 1.5; tested in PC3 cells
STAT1 act: activators of IFN-gamma induced STAT1 signaling | AID 932 | NIH 3T3 STAT1-luciferase reporter, luminescence; 100% = IFN-gamma alone, no compound | 2.6% of 200,000 active | activation (% of control), % at 5.5 µM;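 active = activation above the screen-wide mean activation plus 3 SD, cut at about 130% in these data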;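 also: raw ratio to IFN-gamma control signal so 100% means no change and 0% no light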
* hit, by the source's call; i = inactive; / = no result shown.

SMILES	Cl transport mod	STAT3 act	STAT1 blocker	STAT3 blocker	HSV augment	STAT1 act
Nc1ccc2c(c1)sc1ccccc12	0.44	94	-33	11	i	130*
CCN(CC)C(=S)NC(=O)c1ccc(OC)c(Br)c1	96*	101	5	-3	i	96
Cn1cc(C(=O)NCc2ccc(F)cc2)cn1	-0.02	98	4	8	i	98
Cc1ccc(NC(=O)c2c(O)c3ccccc3n(C)c2=O)nc1	-0.0065	135*	5	-33	i	96
Cc1cccc(-n2ncc3c(N4CCCc5ccccc54)ncnc32)c1	1.7	99	-44	-2	i	141*
CCC(=O)Nc1ccc(C(=O)OCc2ccccc2)cc1	/	98	-35	4	i	132*
CCN1C=CC(=C2C(=O)c3ccccc3C2=O)C=C1	0.52	12	88*	109*	i	20
OC1(c2cccc(C(F)(F)F)c2)CCN(c2ccc(-c3ccccc3)nn2)CC1	0.0057	118	-45	-18	i	141*
COc1ccc2c(CC(=O)Nc3ncc(C)s3)coc2c1	-0.99	99	-44	7	i	141*
Cc1occc1C(=O)NNC(=O)c1ccccc1C(=O)O	-0.17	110	-51	-7	i	146*
COc1cccc(C(=O)NC(=S)Nc2ccc3c4c(cccc24)CC3)c1	5*	101	4	11	i	97
CCOC(=O)c1[nH]c(C)c(C(=O)O)c1C	-1.1	105	-6	-8	i	105
CCN(CC)c1ccc(C(=O)n2cnc3ccccc32)cc1	-1.4	110	-30	-5	i	130*
Cc1ccc(/C=N/NC(=O)Nc2ccccc2)o1	-0.3	103	-54	-3	i	148*
Clc1ccccc1Cn1nnc(-c2cccs2)n1	-0.76	128	-45	-30	i	143*
O=P(c1ccccc1)(c1ccccc1)c1nc(-c2ccccc2)oc1NCc1ccccc1	1.3	103	0	-2	i	99
C=CCN=C(NC#N)SCC(=O)c1cccc(OC)c1	-0.96	117	-41	-18	i	137*
Cn1c(=O)c(C(=O)Nc2cccnc2)c(O)c2ccccc21	1.7	134*	-15	-36	/	114
CC1=[N+](C)N(c2ccccc2)C(=O)C1N=Cc1c(Cl)cccc1Cl (stereo unspecified)	-1.5	93	1	4	i	99
S=C(NCCc1ccccc1)Nc1ccc(Br)cc1	-1.2	103	-16	-8	i	114
Cc1[nH]c2ccccc2c1C(O)c1ccncc1 (stereo unspecified)	1	117	7	-18	i	92
Cc1ccc(/C(N)=N/OC(=O)CCc2ccccc2)cc1	/	104	-24	7	i	121
Cn1c(Oc2ccc(Cl)cc2)c(C=O)c2ccccc21	/	141*	15	-35	i	86
CC(=O)Nc1nnc(-c2ccc3c(c2)CCCC3)o1	0	101	-16	8	i	115
COCCCNC(=O)Cn1cc(C(C)=O)c2ccccc21	0.25	91	0	12	i	102
SMILES	Cl transport mod	STAT3 act	STAT1 blocker	STAT3 blocker	HSV augment	STAT1 act
O=C(CN1C(=O)CCC1=O)Nc1nc(-c2ccccn2)cs1	-0.15	97	3	8	i	97
O=C(N/N=C1\CCc2ccccc21)c1ccc(O)cc1	-0.016	90	-50	16	i	142*
Cc1ccc(-n2ncc3c(NNC(=O)Cc4ccccc4)ncnc32)cc1	-0.68	103	-15	-1	i	113
Cc1cccn2cc(CSc3ccccc3N)nc12	/	90	-65	12	i	139*
Cc1ccc2nc(SC(C)C(=O)N3CCOCC3)[nH]c2c1 (stereo unspecified)	-0.28	115	-52	-12	i	146*
Cc1cccc(NC(=O)CN2CCC(NC(=O)C3CCCCC3)CC2)c1C	-0.00027	106	-1	-4	i	101
O=C(Nc1ccc(Nc2ccccc2)cc1)c1ccco1	-2.5	98	-37	1	i	134*
Cc1ccccc1NC(=S)NC(NC(=O)c1ccccc1C)C(Cl)(Cl)Cl (stereo unspecified)	-0.78	99	8	7	i	93
O=C(O)/C(=N/NC(=O)c1ccc(Cl)cc1)c1ccccc1	0.013	/	/	/	i	/
